# Measurements from the M2OR odorant receptor database.
# Molecular target: T1, OR5M3 (Homo sapiens) (UniProt Q8NGP4)
# T1 sequence (whole entry): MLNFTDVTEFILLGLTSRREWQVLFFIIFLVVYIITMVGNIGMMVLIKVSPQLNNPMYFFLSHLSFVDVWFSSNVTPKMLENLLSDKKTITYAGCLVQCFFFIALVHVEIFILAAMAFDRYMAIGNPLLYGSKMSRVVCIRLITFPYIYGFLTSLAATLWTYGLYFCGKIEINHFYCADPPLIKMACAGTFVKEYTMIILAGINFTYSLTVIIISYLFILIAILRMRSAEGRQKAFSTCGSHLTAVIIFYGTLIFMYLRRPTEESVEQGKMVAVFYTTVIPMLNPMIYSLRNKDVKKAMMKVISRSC
# Conditions: stereoisomer not certain
# Summary of the method: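 Whether a receptor–molecule pair is responsive (active) rests on the original authors' judgment that its measured signal was statistically different from baseline. Pairs without that judgment are non-responsive (inactive). Sources used varied assay methods, commonly transient luciferase assays in mammalian cell lines.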
# 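Further: active if original authors judged signal statistically different from baseline.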
row,Structure (SMILES),odorant receptor agonist call
1,COc1ccc(C=O)cc1,inactive
2,SCc1ccco1,inactive
3,Cc1ccccc1O,inactive
4,CCOC(=O)Cc1ccccc1,inactive
5,C=CCSSCC=C,inactive
6,C=CCc1ccc(OC)cc1,inactive
7,NCC(=O)c1ccccc1,inactive
8,Cc1c([N+](=O)[O-])c(C)c([N+](=O)[O-])c(C(C)(C)C)c1[N+](=O)[O-],inactive
9,CSSC,inactive
10,Cc1ccc(O)c(C)c1,inactive
11,C=CCOC(=O)Cc1ccccc1,inactive
12,O=Cc1ccc2c(c1)OCO2,inactive
